This is an account of results in ChEMBL document CHEMBL1255440, “An antimicrobial peptide that targets DNA repair intermediates in vitro inhibits Salmonella growth within murine macrophages” (Antimicrob Agents Chemother, 2010).

Structures are written as SMILES. Active and inactive are the calls of the source. No cut-off for these calls is given here.

In this assay the test system is Salmonella typhimurium. The experiment in a line: Antibacterial activity against 1 MOI Salmonella enterica subsp. enterica serovar Typhimurium infected in mouse J774A1 cells assessed as reduction in bacterial growth at 2.5 times MIC. The class given is functional, organism-based. To be noted: J774.A1. The essentials:
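J774A.1 cells or thioglycolate-elicited BALB/c peritoneal macrophages seeded at 200,000/well, overnight 37°C 5% CO2; infected with GFP strain SDT1416, 1 h invasion, washed, 1 h in DMEM with 15 μg/ml gentamicin. Then fresh DMEM plus 15 μg/ml gentamicin with or without peptide (DMSO vehicle) for 24 h at 37°C; macrophages lysed with 1% Triton X-100, plated on LB agar for CFU.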

Regarding `N=C(N)NCCC[C@H](NC(=O)[C@H](CS)NC(=O)[C@H](Cc1ccc(O)cc1)NC(=O)[C@H](Cc1c[nH]c2ccccc12)NC(=O)[C@H](CCCNC(=N)N)NC(=O)[C@@H](N)Cc1c[nH]c2ccccc12)C(=O)O`, the result was Active.
